From ChEMBL document CHEMBL1149096 (J Med Chem, 2004)
Several values for one entry are separate records, joined by “and”; a condition that tells them apart may be missing. Equal values may be shown once. Activity calls are given as the source filed them.

How the values were obtained:
[1] = species on record: Mus musculus; test: Antinociceptive effect was determined at 100 nM in mouse; format: functional
[2] = molecular target: T1, Kappa-type opioid receptor (Cavia porcellus, UniProt P41144); test: Inhibitory concentration required for 50% inhibition of antagonism towards Opioid receptor kappa 1 in [35S]GTP-gamma-S, binding assay in guinea pig caudate; format: functional
[3] = molecular target: T2, Mu-type opioid receptor (Cavia porcellus, UniProt P97266); test: Apparent binding affinity of compound was determined by antagonism towards Opioid receptor mu 1 in [35S]GTP-gamma-S, binding assay in guinea pig caudate; format: functional
[4] = molecular target: T1, Kappa-type opioid receptor; test: Agonistic activity towards Opioid receptor kappa 1 was determined in [35S]GTP-gamma-S, binding assay in guinea pig caudate; format: functional
Procedure, shortened: (§1)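 Guinea pig caudate membranes (10-20 µg protein) incubated 3 h at 22 °C in Tris-HCl pH 7.4 containing 100 mM NaCl, 10 mM MgCl2, 1 mM EDTA, 100 µM GDP and 0.05-0.1 nM [35S]GTP-γ-S, then filtered and counted. Nonspecific binding defined with 10 µM GTP-γ-S. Site isolation used CTAP, nor-BNI, NTI or TIPP. […] Three experiments pooled; logistic fit.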

[5] = molecular target: T2, Mu-type opioid receptor; test: Agonistic activity towards Opioid receptor mu 1 was determined in [35S]GTP-gamma-S, binding assay in guinea pig caudate; g = not active as an agonist; format: functional; procedure, shortened: as §1
[6] = molecular target: T2, Mu-type opioid receptor; test: Inhibitory concentration for inhibition of Opioid receptor mu 1 induced contractions in guinea pig ileum (GPI) smooth muscle assays; format: functional, tissue-based
Procedure, shortened: (§2)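 Electrically stimulated MVD (male ICR mice, 25-40 g) and GPI longitudinal muscle myenteric plexus strips (male Hartley guinea pigs, 250-500 g). Baths held 37 °C oxygenated Krebs bicarbonate (Mg-free for MVD), tension 1 g GPI / 0.5 g MVD. Stimulation 0.1 Hz, 0.4 ms pulses (2 ms MVD), supramaximal voltage. IC50 from two to four tissues by nonlinear least squares.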

[7] = species on record: Cavia porcellus; test: Selectivity given as ratio of kappa receptor to delta receptor
[8] = molecular target: Opioid receptors; mu & delta (Rattus norvegicus) (UniProt P33533+P33535); test: Selectivity given as ratio of mu receptor to delta receptor; format: protein assay
[9] = species on record: Cavia porcellus; settings: Ileum, filed as agonist
[10] = molecular target: Delta-type opioid receptor (Mus musculus) (UniProt P32300); settings: Vas deferens; filed as agonist
[11] = species on record: Mus musculus; test: Antinociceptive effect was determined by the ability to exhibit 80% reduction of naloxone induced sensitivity; Partial; format: functional, organism-based
[12] = species on record: Mus musculus; test: Antinociceptive effect was determined at 300 nM in mouse; format: functional
[13] = molecular target: Delta-type opioid receptor (Rattus norvegicus, UniProt P33533); test: Binding affinity at opioid receptor delta 1 by displacement of [3H]DADLE in rat brain membrane; format: cell membranes
[14] = molecular target: T1, Kappa-type opioid receptor; test: Agonistic activity towards Opioid receptor kappa 1 was determined in [35S]GTP-gamma-S, binding assay in guinea pig caudate; g = not active as an agonist; format: functional; procedure, shortened: as §1
[15] = molecular target: Delta-type opioid receptor (Mus musculus) (UniProt P32300); test: Agonist activity by the maximum response towards opioid receptor delta 1 induced contractions in mouse vas deferens (MVD) smooth muscle contraction assays; format: functional, tissue-based
Procedure, shortened: as §2, with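 “voltage. […]” for “voltage.”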

[16] = molecular target: Delta-type opioid receptor (Mus musculus) (UniProt P32300); settings: Vas deferens
[17] = molecular target: Mu-type opioid receptor (Cavia porcellus) (UniProt P97266); settings: Ileum, filed as agonist
[18] = species on record: Mus musculus; test: Antinociceptive effect was determined by the ability to exhibit 80% reduction of naloxone induced sensitivity; Yes; format: functional, organism-based
[19] = molecular target: T1, Kappa-type opioid receptor; test: Apparent binding affinity of compound was determined by antagonism towards Opioid receptor kappa 1 in [35S]GTP-gamma-S, binding assay in guinea pig caudate; format: functional
[20] = molecular target: T2, Mu-type opioid receptor; test: Antagonism of compound towards Opioid receptor mu 1 was determined using PL-017 in guinea pig ileum (GPI) smooth muscle contraction assays; d = agonist effect was observed; format: functional, tissue-based
[21] = molecular target: T2, Mu-type opioid receptor; test: Agonistic activity towards Opioid receptor mu 1 was determined in [35S]GTP-gamma-S, binding assay in guinea pig caudate; format: functional; procedure, shortened: as §1
[22] = molecular target: Delta-type opioid receptor (Mus musculus) (UniProt P32300); settings: Vas deferens; filed as agonist; remark: listed apart in the source
[23] = molecular target: Mu-type opioid receptor (Cavia porcellus) (UniProt P97266)
[24] = molecular target: Mu-type opioid receptor (Cavia porcellus) (UniProt P97266); settings: Ileum
[25] = molecular target: T1, Kappa-type opioid receptor; test: Binding affinity at Opioid receptor kappa 1 by displacement of [3H]U-69593 in guinea pig brain membranes; format: cell membranes, Membrane
[26] = molecular target: Delta-type opioid receptor (Mus musculus) (UniProt P32300); test: Agonist activity by the max response towards opioid receptor delta 1 induced contractions in mouse vas deferens (MVD) smooth muscle contraction assays; format: functional, tissue-based
Procedure, shortened: as §2, with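 “voltage. […]” for “voltage.”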

[27] = molecular target: Mu-type opioid receptor (Cavia porcellus) (UniProt P97266); settings: Ileum, filed as agonist; remark: listed apart in the source
[28] = test system: Mus musculus; test: Analgesic activity was calculated at time of peak drug effect when administered (icv) in mouse warm-water tail withdrawal assay; format: functional
Procedure, shortened: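 Male ICR mice dosed icv (5 µL; water or 100% DMSO) under light ether anaesthesia. 55 °C warm-water tail withdrawal read at 10-180 min, cutoff 10 s. %MPE = 100 × (test − control)/(cutoff − control). A50 and 95% CI taken at peak effect by linear regression.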

[29] = molecular target: T3, Mu-type opioid receptor (Rattus norvegicus, UniProt P33535); test: Binding affinity at Opioid receptor mu 1 by displacement of [3H]DAMGO in rat brain membrane; format: cell membranes
[30] = species on record: Mus musculus; test: Antinociceptive effect was determined by the ability to exhibit 80% reduction of naloxone induced sensitivity; No; format: functional, organism-based
[31] = molecular target: Delta-type opioid receptor (Mus musculus) (UniProt P32300); settings: Vas deferens; filed as agonist; remark: listed apart in the source
[32] = molecular target: T3, Mu-type opioid receptor; test: Binding affinity at Opioid receptor mu 1 by displacement of [3H]DAMGO at 1.4 to 3.0 nM in rat brain membrane; format: cell membranes
Procedure, shortened: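 Rat brain membranes freshly homogenised in ice-cold 10 mM Tris-HCl pH 7.0, centrifuged twice at 30000g, then resuspended in 50 mM Tris-HCl pH 7.4. […] Nonspecific binding was defined with 20 µM levallorphan. Two experiments were pooled and fitted by logistic regression, with Ki = IC50/(1+[L]/Kd).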

[33] = molecular target: T2, Mu-type opioid receptor; test: Apparent binding affinity of compound was determined by antagonism towards Opioid receptor mu 1in [35S]GTP-gamma-S, binding assay in guinea pig caudate; i = could not be calculated because of agonist activity; format: functional

T3 sequence (P33535 whole entry): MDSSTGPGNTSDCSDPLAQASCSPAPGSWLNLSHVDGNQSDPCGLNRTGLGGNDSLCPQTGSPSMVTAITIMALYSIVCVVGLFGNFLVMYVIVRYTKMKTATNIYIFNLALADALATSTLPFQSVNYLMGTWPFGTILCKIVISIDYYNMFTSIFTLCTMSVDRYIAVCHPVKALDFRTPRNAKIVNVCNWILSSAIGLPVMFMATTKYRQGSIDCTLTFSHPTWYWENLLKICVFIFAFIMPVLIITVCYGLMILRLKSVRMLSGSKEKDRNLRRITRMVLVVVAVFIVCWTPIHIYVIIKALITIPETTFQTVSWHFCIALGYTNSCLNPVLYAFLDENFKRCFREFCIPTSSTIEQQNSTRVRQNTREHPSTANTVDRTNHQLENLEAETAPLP
T1 sequence (P41144 whole entry): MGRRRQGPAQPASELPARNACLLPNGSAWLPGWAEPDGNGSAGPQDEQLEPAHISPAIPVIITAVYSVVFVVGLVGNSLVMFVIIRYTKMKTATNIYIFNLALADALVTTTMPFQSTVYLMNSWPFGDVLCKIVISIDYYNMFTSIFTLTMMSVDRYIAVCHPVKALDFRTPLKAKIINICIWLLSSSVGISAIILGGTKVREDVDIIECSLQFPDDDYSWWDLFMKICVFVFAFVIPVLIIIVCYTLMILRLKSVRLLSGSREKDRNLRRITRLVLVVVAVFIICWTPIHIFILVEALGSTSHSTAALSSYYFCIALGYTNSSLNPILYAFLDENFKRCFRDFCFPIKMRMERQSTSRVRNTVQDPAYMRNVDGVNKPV
Delta-type opioid receptor (Mus musculus), sequence (P32300 whole entry): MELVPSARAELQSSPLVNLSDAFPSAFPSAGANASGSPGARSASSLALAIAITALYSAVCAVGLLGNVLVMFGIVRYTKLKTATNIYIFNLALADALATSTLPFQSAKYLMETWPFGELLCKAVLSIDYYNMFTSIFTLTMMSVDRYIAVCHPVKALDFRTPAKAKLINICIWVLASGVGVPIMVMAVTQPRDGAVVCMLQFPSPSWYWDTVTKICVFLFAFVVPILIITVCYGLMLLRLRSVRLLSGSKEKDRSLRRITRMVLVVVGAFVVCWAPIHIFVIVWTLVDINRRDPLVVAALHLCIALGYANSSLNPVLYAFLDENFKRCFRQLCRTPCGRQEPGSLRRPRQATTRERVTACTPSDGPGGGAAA
T2 sequence (P97266 whole entry): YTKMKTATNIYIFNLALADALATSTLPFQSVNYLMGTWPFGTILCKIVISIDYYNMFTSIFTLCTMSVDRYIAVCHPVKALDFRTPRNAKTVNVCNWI
Mu-type opioid receptor (Cavia porcellus), sequence (P97266 whole entry): as above
Opioid receptors; mu & delta (Rattus norvegicus), sequence (P33533 whole entry, looked up): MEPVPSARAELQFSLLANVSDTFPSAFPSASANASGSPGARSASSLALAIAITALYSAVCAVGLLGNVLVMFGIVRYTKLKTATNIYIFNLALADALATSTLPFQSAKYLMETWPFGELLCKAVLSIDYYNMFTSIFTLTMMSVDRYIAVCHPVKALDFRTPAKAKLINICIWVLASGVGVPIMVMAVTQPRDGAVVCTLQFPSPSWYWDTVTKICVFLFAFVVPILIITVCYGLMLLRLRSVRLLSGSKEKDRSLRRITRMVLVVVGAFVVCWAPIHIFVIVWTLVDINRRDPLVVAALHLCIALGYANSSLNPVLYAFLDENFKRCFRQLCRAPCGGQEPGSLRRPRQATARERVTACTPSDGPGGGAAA
Opioid receptors; mu & delta (Rattus norvegicus), sequence (P33535 whole entry, looked up): as the sequence (P33535 whole entry) above
Delta-type opioid receptor, sequence (P33533 whole entry): as the sequence (P33533 whole entry, looked up) above

SMILES	Activity [1]	Ki [3]	IC50 [6]	Ratio [7]	Ratio [8]	Ki [13]	EC50 [14]	Response [15]	Ke [16]	Ki [25]	other results
CN1CC[C@]23c4c5ccc(O)c4O[C@H]2c2ncc(-c4ccc(Cl)c(Cl)c4)cc2C[C@H]3[C@H]1C5	44%	> 1000 nM	447 nM	75	25	–	–	–	–	–	Ki [2]: 4770 nM; EC50 [4]: Not Active; EC50 ([5]; read-out: EC50): 1310 nM; Ke [9]: Agonist; Ke [10]: Agonist
CN1CC[C@]23c4c5ccc(O)c4O[C@H]2c2ncc(-c4ccc(Cl)cc4)cc2C[C@@]3(O)[C@H]1C5	–	–	–	120	59	3.9 nM	Not Active	58%	38.2	–	Activity [11]: Weak activity; Activity [12]: 43%; EC50 [5]: Not Active; Ke [17]: Agonist
CN1CC[C@]23c4c5ccc(O)c4O[C@H]2c2ncc(-c4ccccc4)cc2C[C@H]3[C@H]1C5	48%	> 1000 nM	98.7 nM	43	13	–	–	–	–	–	Activity [18]: Active; Ki [19]: > 1000 nM; EC50 [20]: 1030 nM; EC50 [21]: Not Active; Ke [22]: Agonist; Ke [23]: inactive
Oc1ccc2c3c1O[C@H]1c4ncccc4C[C@@]4(O)[C@@H](C2)N(CC2CC2)CC[C@]314	–	–	–	11	1.9	–	–	0%	–	–	–
Oc1ccc2c3c1O[C@H]1c4ncc(-c5ccccc5)cc4C[C@@]4(O)[C@@H](C2)N(CC2CC2)CC[C@]314	–	–	–	20	16	–	–	4.7%	3.7 nM	–	Ke [24]: 43 nM
Oc1ccc2c3c1O[C@H]1c4[nH]c5ccccc5c4C[C@@]4(O)[C@@H](C2)N(CC2CC2)CC[C@]314 [NALTRINDOLE]	–	–	–	–	–	1.6 nM	Not Active	16% and 18%	–	75 nM	EC50 [5]: Not Active
COc1ccc2c3c1O[C@H]1c4ncc(-c5ccc(Cl)cc5)cc4C[C@@]4(O)[C@@H](C2)N(C)CC[C@]314	–	–	–	–	–	–	–	–	–	> 7100 nM	–
CN1CC[C@]23c4c5ccc(O)c4O[C@H]2c2ncc(-c4ccc(Cl)cc4Cl)cc2C[C@H]3[C@H]1C5	40%	> 1000 nM	724 nM	366	88	–	–	–	5.02 nM	–	EC50 [4]: Not Active; Response [26]: 28.3%; EC50 ([5]; read-out: EC50): 225 nM; Ke [27]: Agonist
CN1CC[C@]23c4c5ccc(O)c4O[C@H]2c2ncc(-c4ccc(Br)cc4)cc2C[C@H]3[C@H]1C5	–	> 1000 nM	666 nM	18	40	–	–	44%	20 nM	–	Activity [18]: Active; A50 [28]: 47.2 nM; EC50 [4]: Not Active; EC50 ([5]; read-out: EC50): 3220 nM; Ke [17]: Agonist
C=CCN1C[C@H](C)N([C@H](c2ccc(C(=O)N(CC)CC)cc2)c2cccc(OC)c2)C[C@H]1C [SNC-80]	–	–	–	–	–	–	–	–	–	8760 nM	Ki [29]: 8070 nM
Oc1ccc2c3c1O[C@H]1c4ncc(-c5ccc(Cl)cc5)cc4C[C@@]4(O)[C@@H](C2)N(CC2CC2)CC[C@]314	21%	7.8 nM	163 nM	–	–	–	Not Active	21%	–	–	EC50 [5]: Not Active
COc1ccc2c3c1O[C@H]1c4ncc(-c5ccc(Br)cc5)cc4C[C@@]4(O)[C@@H](C2)N(C)CC[C@]314	–	–	–	320	82	23 nM	–	–	–	7370 nM	Ki [29]: 1890 nM
CN1CC[C@]23c4c5ccc(O)c4O[C@H]2c2ncc(-c4ccc(Br)cc4)cc2C[C@@]3(O)[C@H]1C5	–	–	–	108	49	4 nM	–	–	–	432 nM	Ki [29]: 196 nM
CN1CC[C@]23c4c5ccc(O)c4O[C@H]2c2ncc(-c4ccccc4)cc2C[C@@]3(O)[C@H]1C5	64%	> 1000 nM	211 nM	124	9	–	Not Active	–	–	–	Activity [30]: inactive; Ki [19]: > 1000 nM; EC50 ([21]; read-out: EC50): 660 nM; Ke [31]: Agonist; Ke [17]: Agonist
COc1ccc2c3c1O[C@H]1c4ncc(-c5ccccc5)cc4C[C@@]4(O)[C@@H](C2)N(C)CC[C@]314	–	–	–	> 294	26	34 nM	–	–	–	> 10000 nM	Ki [32]: 894 nM
CN1CC[C@]23c4c5ccc(O)c4O[C@H]2c2ncccc2C[C@H]3[C@H]1C5	75%	> 1000 nM	67.7 nM	8	1.6	–	Not Active	–	–	–	Activity [30]: inactive; Ki [19]: > 1000 nM; EC50 ([21]; read-out: EC50): 3000 nM; Ke [22]: Agonist; Ke [27]: Agonist
Oc1ccc2c3c1O[C@H]1c4ncc(-c5ccc(Cl)cc5)cc4C[C@H]4[C@@H](C2)N(CC2CC2)CC[C@]314	–	9.2 nM	109 nM	2.3	24	–	Not Active	–	6 nM	–	Response [26]: 7.9%; EC50 [5]: Not Active; Ke [27]: Agonist
CN1CC[C@]23c4c5ccc(O)c4O[C@H]2c2ncc(-c4ccc(Cl)cc4)cc2C[C@H]3[C@H]1C5	–	–	177 nM	18	34	–	–	–	21.9 nM	–	Activity [18]: Active; A50 [28]: 42.8 nM; Ki [33]: Agonist; EC50 [4]: Not Active; EC50 ([5]; read-out: EC50): 900 nM; Ke [27]: Agonist
CN1CC[C@]23c4c5ccc(O)c4O[C@H]2c2ncccc2C[C@@]3(O)[C@H]1C5	–	> 1000 nM	523 nM	15	0.4	–	Not Active	–	–	–	Activity [18]: Active; A50 [28]: 67.1 nM; Ki [19]: > 1000 nM; Response [26]: 49%; EC50 ([21]; read-out: EC50): 3000 nM
C[C@@H](NC(=O)[C@@H](N)Cc1ccc(O)cc1)C(=O)NCC(=O)N(C)[C@@H](Cc1ccccc1)C(=O)NCCO [DAMGO]	–	–	–	–	–	469 nM	–	–	–	5820 nM	–
